# Assay results from ChEMBL document CHEMBL1129524, “Potent inhibitors of acyl-CoA:cholesterol acyltransferase. 2. Structure-activity relationships of novel N-(2,2-dimethyl-2,3-dihydrobenzofuran-7-yl)amides” (J Med Chem, 1996).
# Columns and labels:
# O-acyltransferase = O-acyltransferase (Oryctolagus cuniculus, UniProt G1SFD9); assay: Inhibitory activity against Acyl coenzyme A:cholesterol acyltransferase 1 obtained from rabbit intestine microsomes
# Outline: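 Enzyme source was small-intestinal mucosa microsomes from cholesterol-fed rabbits. The substrate was [1-¹⁴C]oleoyl-CoA.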
# Rattus norvegicus [1] = assay: Total cholesterol lowering activity tested by administered orally to rats at dose 10(mg/kg) once a day for 3 days; assay type: functional
# Outline: (§1)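 Male Wistar rats received the compound orally once daily for 3 days. Each night they ate a diet with 2% cholesterol, 1% cholic acid, 20% casein, 45% sucrose, 12% coconut oil, 4% KC flock, 1% vitamin mix, 7% mineral mix and 8% dried fish powder. Serum total cholesterol was then measured. Activity is the observed reduction as a percentage of the control-minus-normal difference.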
# Rattus norvegicus [2] = assay: Total cholesterol lowering activity tested by administered orally to cholesterol fed rats at dose 0.3(mg/kg) once a day for 3 days; assay type: functional; outline: as §1
# Rattus norvegicus [3] = organism: Rattus norvegicus; assay: Inhibitory activity against foam cell formation (acetyl-LDL-induced cholesteryl ester accumulation) in rat peritoneal macrophages; assay type: functional
# Outline: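 Peritoneal macrophages were prepared from rats. The IC₅₀ was determined for inhibition of acetyl-human-LDL-induced cellular cholesteryl ester accumulation.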
# Rattus norvegicus [4] = assay: Total cholesterol lowering activity tested by administered orally to rats at dose 1(mg/kg) once a day for 3 days; assay type: functional; outline: as §1
# Rattus norvegicus [5] = assay: Total cholesterol lowering activity tested by administered orally to cholesterol fed rats at dose 3(mg/kg) once a day for 3 days; assay type: functional; outline: as §1
# Rattus norvegicus [6] = assay: Total cholesterol lowering activity tested by administered orally to rats at dose 3(mg/kg) once a day for 3 days; assay type: functional; outline: as §1
# [7] = biological target: Sterol O-acyltransferase 1 (Oryctolagus cuniculus); assay: Inhibitory activity against Acyl coenzyme A:cholesterol acyltransferase 1 obtained from rabbit liver microsomes
IC50 (O-acyltransferase),SMILES,other results
> 200 nM,CCCCCCCCOc1ccc(C(=O)Nc2c(C)cc(C)c3c2OC(C)(C)C3)cc1,
90 nM,CCCCCCCCCCCCOc1ccc(C(=O)Nc2c(C)cc(C)c3c2OC(C)(C)C3)cc1,
240 nM,CCCCCCCCCCC1(C(=O)Nc2c(C)ccc3c2OC(C)(C)C3)CCCC1,Change (Rattus norvegicus [1]): -52%
120 nM,Cc1cc(C)c(NC(=O)C(C)(C)CCCCCc2ccccc2)c2c1CC(C)(C)O2,Change (Rattus norvegicus [1]): -66%
210 nM,Cc1cc(C)c(NC(=O)C(C)(C)CCCCc2ccccc2)c2c1CC(C)(C)O2,
,CCCCCCCCCCC(C)(C)C(=O)Nc1c(C)cc(C)c2c1OC(C)(C)C2,Change (Rattus norvegicus [2]): -44%; IC50 (Rattus norvegicus [3]): 650 nM; Change (Rattus norvegicus [4]): -61%
,Cc1cc(C)c(NC(=O)C(C)(C)CCCCOCc2ccccc2)c2c1CC(C)(C)O2,Change (Rattus norvegicus [1]): -50%
26 nM,CCCCCCCCCCCCCCCC(=O)Nc1c(C)cc(C)c2c1OC(C)(C)C2,
,CCCCCCCCCCC(C)(C)C(=O)Nc1c(OC)cc(OC)cc1OC [CL-976],Change (Rattus norvegicus [5]): -50%; IC50 (Rattus norvegicus [3]): 3800 nM
,CCCCCCCCCCC(C)(C)C(=O)Nc1c(C)c(N(C)C)c(C)c2c1OC(C)(C)C2,Change (Rattus norvegicus [2]): -71%; IC50 (Rattus norvegicus [3]): 30 nM; Change (Rattus norvegicus [4]): -88%
81 nM,Cc1cc(C)c(NC(=O)C(C)(C)CCCCCCc2ccccc2)c2c1CC(C)(C)O2,
30 nM,CCCCCCCCCCOc1ccc(C(=O)Nc2c(C)cc(C)c3c2OC(C)(C)C3)cc1,Change (Rattus norvegicus [6]): 0%
140 nM,CCCCCCCCC(C)(C)C(=O)Nc1c(C)cc(C)c2c1OC(C)(C)C2,
50 nM,Cc1ccc(OCCCCCCC(C)(C)C(=O)Nc2c(C)cc(C)c3c2OC(C)(C)C3)cc1,
40 nM,Cc1cc(C)c(NC(=O)C(C)(C)CCCc2ccc(CC(C)C)cc2)c2c1CC(C)(C)O2,Change (Rattus norvegicus [6]): -57%
> 200 nM,Cc1cc(C)c(NC(=O)c2ccc(OCCCCCCOc3ccc(Cl)cc3)cc2)c2c1CC(C)(C)O2,

IC50 (O-acyltransferase),SMILES,other results
59 nM,CCCCCCCCCCC(C)(C)C(=O)Nc1c(C)c(N)c(C)c2c1OC(C)(C)C2,
36 nM,CCCCCCCCCCC(C)(C)C(=O)Nc1c(C)c([N+](=O)[O-])c(C)c2c1OC(C)(C)C2,
> 200 nM,CCCOCCCCCCOc1ccc(C(=O)Nc2c(C)cc(C)c3c2OC(C)(C)C3)cc1,
330 nM,Cc1cc(C)c(NC(=O)C(C)(C)CCCCOc2ccc(Cl)cc2)c2c1CC(C)(C)O2,Change (Rattus norvegicus [1]): -61%
170 nM,CCCCCCCCCCC1(C(=O)Nc2c(C)cc(C)c3c2OC(C)(C)C3)CCCC1,
150 nM,Cc1cc(C)c(NC(=O)C(C)(C)CCCCCOc2ccc(Cl)cc2)c2c1CC(C)(C)O2,Change (Rattus norvegicus [4]): -64%
76 nM,Cc1cc(C)c(NC(=O)C(C)(C)CCCCCCOc2ccc(Cl)cc2)c2c1CC(C)(C)O2,Change (Rattus norvegicus [2]): -64%; IC50 (Rattus norvegicus [3]): 1500 nM; Change (Rattus norvegicus [4]): -75%
,Cc1cc(C)c(NC(=O)C(C)(C)CCCCCCOCC(C)C)c2c1CC(C)(C)O2,Change (Rattus norvegicus [1]): -62%
86 nM,Cc1cc(C)c(NC(=O)C(C)(C)CCCCCOc2ccccc2)c2c1CC(C)(C)O2,
,CCCCCCCCCCC(C)(C)C(=O)Nc1c(OC)ccc2c1OCCC2=O,Change (Rattus norvegicus [2]): -66%; IC50 [7]: 16 nM; IC50 (Rattus norvegicus [3]): 160 nM
260 nM,Cc1cc(C)c(NC(=O)C(C)(C)CCCOc2ccc(Cl)cc2)c2c1CC(C)(C)O2,
33 nM,CCCCCCCCCCCCC(C)(C)C(=O)Nc1c(C)cc(C)c2c1OC(C)(C)C2,
500 nM,CCCCCCCCCCC1(C(=O)Nc2cccc3c2OC(C)(C)C3)CCCC1,
> 500 nM,Cc1cc(C)c(NC(=O)C(C)(C)CCCCCCN2CCCCC2)c2c1CC(C)(C)O2,
890 nM,CCCCCCCCCCCCCCCC(=O)Nc1cccc2c1OC(C)(C)C2,
